Experimental data of several laboratories.
Target: cGMP-dependent protein kinase 2 (PRKG2, Homo sapiens, UniProt Q13237)
Residues used in one study (Q13237 1-762): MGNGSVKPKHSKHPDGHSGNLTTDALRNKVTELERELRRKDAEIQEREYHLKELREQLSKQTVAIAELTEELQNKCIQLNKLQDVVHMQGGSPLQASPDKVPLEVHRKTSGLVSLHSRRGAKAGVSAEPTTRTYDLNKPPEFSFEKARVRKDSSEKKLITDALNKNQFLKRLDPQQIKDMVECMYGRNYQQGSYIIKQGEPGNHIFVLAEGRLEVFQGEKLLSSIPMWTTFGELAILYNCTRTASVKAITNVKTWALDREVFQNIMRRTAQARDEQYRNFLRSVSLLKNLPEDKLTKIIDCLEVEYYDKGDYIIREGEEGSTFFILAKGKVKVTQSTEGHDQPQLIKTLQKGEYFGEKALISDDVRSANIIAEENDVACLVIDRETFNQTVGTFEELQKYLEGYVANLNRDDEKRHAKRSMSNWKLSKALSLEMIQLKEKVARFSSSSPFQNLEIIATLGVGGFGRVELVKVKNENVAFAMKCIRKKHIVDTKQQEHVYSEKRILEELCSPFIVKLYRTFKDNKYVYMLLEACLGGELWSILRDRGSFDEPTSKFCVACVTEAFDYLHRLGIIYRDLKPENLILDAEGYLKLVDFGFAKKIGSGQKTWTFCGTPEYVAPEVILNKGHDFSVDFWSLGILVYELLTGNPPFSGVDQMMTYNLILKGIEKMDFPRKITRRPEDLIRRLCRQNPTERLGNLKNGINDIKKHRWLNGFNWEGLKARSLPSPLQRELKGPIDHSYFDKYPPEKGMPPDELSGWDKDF

CC1CCCN1c1nccc(-c2cnn3ncccc23)n1 (stereo not shown) has a remaining binding of 97% (binding; 1 µM).
With O=C(NCCCN1CCOCC1)c1ccc(Nc2ncc(Cl)c(-c3ccc(Cl)s3)n2)cc1 the remaining binding was 54% (binding, competition with immobilised ligand; 1 µM).
The remaining binding of c1cncc(-c2cccc(Nc3nccc(NC4CCCCC4)n3)c2)c1 is reported as 74% (binding, competition with immobilised ligand; 10 µM).
Cn1nc(C(=O)NCc2ccc(C(=O)O)cc2)cc1-c1ccc2[nH]ccc2c1 has a remaining binding of 78% (cell-free assay, competition with immobilised ligand; 0.1 µM).
For O=C(c1ccc(Nc2nccc(-c3cc4ccccc4s3)n2)cc1)N1CCC(N2CCCC2)CC1, the remaining binding was 33% (binding, competition with immobilised ligand; 1 µM).
With FC(F)(F)Oc1cccc(-c2cnc3ccc(-c4ccncc4)nn23)c1 the remaining binding was 88% (cell-free assay, competition with immobilised ligand; 5 µM).
F[C@@H]1CCN(c2nccc(-c3cnn4ncccc34)n2)C1 gave a remaining binding of 93% (binding; 1 µM).
The remaining binding of O=C1NC(c2ccccn2)Sc2ccccc21 (stereo not shown) is reported as 90% (cell-free assay, competition with immobilised ligand; 1 µM).
COc1cnc(Nc2cccc(S(N)(=O)=O)c2)nc1N1CCN(c2ccccc2)CC1 has a remaining binding of 92% (binding, competition with immobilised ligand; 1 µM).
For CN(C)C(=O)Cn1cc(-c2nc(C3(c4ccc(-c5cnc(N)nc5)cc4)CC3)no2)cn1, the remaining binding was 100% (cell-free assay, competition with immobilised ligand; 1 µM).
For C[C@@H]1CCN(c2nccc(-c3cnn4ncccc34)n2)C1, the remaining binding was 81% (binding; 1 µM).
O=C(c1ccc(Nc2ncc(Cl)c(-c3ccc(Cl)s3)n2)cc1)N1CCC(N2CCCC2)CC1 has a remaining binding of 42% (binding, competition with immobilised ligand; 1 µM).
The remaining binding of O=C(O)c1cc(-c2ccc(C3CCNCC3)cc2)c2ccc(-c3ccc(C(F)(F)F)cc3)cc2c1 is reported as 79% (cell-free assay, competition with immobilised ligand; 1 µM).
The remaining binding of CNC(=O)[C@@H]1CC[C@@H](n2c(-c3ccc4cnccc4c3)nc3ccc(C(=O)NCc4cccc(C(N)=O)c4)cc32)C1 is reported as 100% (binding, competition with immobilised ligand; 1 µM).
N[C@@H]1CCN(c2nccc(-c3cnn4ncccc34)n2)C1 has a remaining binding of 100% (binding; 1 µM).
O=C1CCc2cc(Nc3cc(OC4CCOCC4)c([N+](=O)[O-])cc3Cl)ccc2N1 has a remaining binding of 85% (cell-free assay, competition with immobilised ligand; 1 µM).
With CN(C)c1nccc(-c2cnc3ncccn23)n1 the remaining binding was 69% (binding; 1 µM).
The remaining binding of CCC(=N\O)/C(C)=C/c1ccc(F)cc1 is reported as 79% (cell-free assay, competition with immobilised ligand; 1 µM).
CN(C)c1nccc(-c2cnn3ncccc23)n1 has a remaining binding of 100% (binding; 1 µM).
O=C(NCC1CCOCC1)c1n[nH]cc1NC(=O)c1c(F)cccc1F gave a remaining binding of 88% (binding, competition with immobilised ligand; 1 µM).
CN(c1nccc(-c2cnn3ncccc23)n1)C1CC1 has a remaining binding of 100% (binding; 1 µM).
The remaining binding of Nc1ncc2c(n1)-c1c([nH]c3ccc(C#CC4CC4)cc13)CCCC2 is reported as 80% (binding, competition with immobilised ligand; 1 µM).
